Screening data deposited in PubChem by several laboratories.
Rce1 inhib = blocks yeast Ras-converting enzyme; Q03530; yeast membranes, quenched prenylated peptide cleavage fluorescence; calls only; 290,000 tested, 0.27% active;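 active = fall in fluorescence gain of 50% or more versus controls, with final raw signal at or below 3038400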;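 note: plate controls were neutral control wells for no effect and wells lacking membranes for full effect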
Target sequence (Q03530 whole entry, looked up): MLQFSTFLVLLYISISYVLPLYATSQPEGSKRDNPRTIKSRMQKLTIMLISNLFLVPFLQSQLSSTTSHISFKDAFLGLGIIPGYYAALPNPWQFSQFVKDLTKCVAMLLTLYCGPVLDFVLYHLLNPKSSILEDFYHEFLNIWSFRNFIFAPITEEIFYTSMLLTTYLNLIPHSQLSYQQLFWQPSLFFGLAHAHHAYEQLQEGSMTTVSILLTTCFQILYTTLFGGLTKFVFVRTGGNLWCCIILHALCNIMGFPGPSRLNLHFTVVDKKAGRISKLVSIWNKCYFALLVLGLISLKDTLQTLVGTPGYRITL
PG9 Ab binder = small molecules binding HIV-1 gp120 antibody PG9; 360,000 tested, 0.43% active; inhibition, % at 6.7 µM; TR-FRET gp120-PG9 antibody binding; AID 624416; in the data active = inhibition above about 8.5%
MIN6 prolif = inducers of beta-cell replication in MIN6 cells; MIN6 cells proliferation, ATPlite luminescence, 48 h; cells starved in 0.2% serum; 100% = growth in 10% serum; proliferation, % at 10 µM; 330,000 tested, 0.29% active;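 active = compounds whose signal lies at least 3.5 SD above the mean of all wells on their plate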;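 note: 0% = DMSO-treated cells in low-serum medium and 100% = 10% serum control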
Rev-erbA mod = Rev-erb alpha (human) modulation. Rev-erbα–FITC-DNA binding, fluorescence polarization, 90 min. 370,000 tested, 0.79% active. activity, % at 10 µM;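 active = activity above about 14%, limit read from the data; passing the limit was not always enough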;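 note: 0% = DMSO wells with 35 nM protein and 100% = DMSO wells with 750 nM protein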
UCH37 inh = inhibitors of human deubiquitinating enzyme UCH37; Q9Y5K5; purified proteasome/UCH37, Ub-AMC cleavage fluorescence; inhibition, % (concentration not given with the values); 330,000 tested, 0.33% active; AID 588478;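 active = mean inhibition over replicate wells above about 20%, limit read from the data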;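 note: 0% = compound-free wells with enzyme and 100% = wells lacking proteasome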
Target sequence (Q9Y5K5 whole entry, looked up): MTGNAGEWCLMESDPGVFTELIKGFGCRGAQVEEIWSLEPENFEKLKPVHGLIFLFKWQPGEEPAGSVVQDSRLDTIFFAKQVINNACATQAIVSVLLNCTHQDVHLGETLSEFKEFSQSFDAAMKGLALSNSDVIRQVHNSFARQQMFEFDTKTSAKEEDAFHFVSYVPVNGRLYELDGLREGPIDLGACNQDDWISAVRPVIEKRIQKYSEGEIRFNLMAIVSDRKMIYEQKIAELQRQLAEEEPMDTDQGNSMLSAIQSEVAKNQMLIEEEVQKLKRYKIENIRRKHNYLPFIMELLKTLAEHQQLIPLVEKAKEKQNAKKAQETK
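Material: Human UCH37 enzyme supplied as purified proteasome complex | Schedule: 30 min preincubation with enzyme, 25 min cleavage at room temperature | Detection: AMC fluorescence 355/460 nm | Measure: % inhibition of Ub-AMC cleavage fluorescence | Controls: Wells without proteasome as full block, compound-free enzyme plus substrate as uninhibited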
Yeast superoxide = yeast age-related superoxide inhibition as caloric restriction mimetic | S. cerevisiae aged cells, superoxide DHE fluorescence; stronger effect = lower value | superoxide response (% of plate mean), % at 10 µM | 330,000 tested, 0.18% active | AID 2690;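 active = superoxide response under a set limit, about three screen SD below normal, cut at about 65% in these data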;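 note: yeast aged for seven days with compound at 30 °C before DHE staining; 100% = average MFI of all compound-treated wells on the plate with controls excluded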
Superoxide pick = confirmation of caloric restriction mimetics inhibiting yeast age-related superoxide; shares compounds with Yeast superoxide; S. cerevisiae aging, superoxide DHE fluorescence; stronger effect = lower value; superoxide response (% of plate), % at 10 µM; 850 tested, 1% active;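 active = superoxide signal below 65% of the plate average of sample wells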;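 note: cells aged with compound for 7 days at 30 degrees C before staining; 100% equals mean DHE fluorescence of all compound wells on the plate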
DHE fluor count = counter-screen for compounds affecting DHE oxidation and fluorescence in yeast; shares compounds with Yeast superoxide; 850 tested, under 10 active; fluorescence response, % at 10 µM; S. cerevisiae BY4741, flow cytometry; stronger effect = lower value; AID 435000;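 active = fluorescence response below 15%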;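 note: percent of the mean fluorescence averaged over all compound wells on the plate; lower means stronger quenching of DHE signal or ROS scavenging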
* hit, by the source's call; i = inactive; ? = inconclusive; . = not tested or not shown. Shown are actives, neighbours in structure and some others; about 1.9% of the full set was active somewhere.

SMILES | Rce1 inhib | PG9 Ab binder | MIN6 prolif | Rev-erbA mod | UCH37 inh | Yeast superoxide | Superoxide pick | DHE fluor count
COc1cccc2c1C(=O)c1c(O)c3c(c(O)c1C2=O)C[C@@](O)(C(=O)CO)C[C@@H]3OC1CC(N)C(O)C(C)O1 (some centres undefined) | . | -13 | . | -13 | . | . | . | .
COc1cc2sc3ccc(-c4ccc(N(C)C)nc4)cc3c(=O)c2cc1OC | i | 1 | -8 | -18 | 2 | 115 | . | .
O=C(CN1CCN(c2ccccn2)CC1)NC1CCCC1 | i | 0 | -2 | -9 | -1 | 95 | . | .
CCOC(=O)c1c(C)nc2sc3c(=O)n(-c4ccc(OC)cc4)nnc3c2c1-c1ccc(OC)cc1 | i | 2 | -1 | 1 | 0 | 97 | . | .
CCCCCCCCSc1nnc(-c2ccc(OC)cc2)o1 | i | 1 | -1 | 6 | 1 | 87 | 103 | 93
CC(C)CCn1c2ccccc2c2cc(CC(N)=O)ccc21 | i | -2 | -1 | 6 | 0 | 113 | 103 | 96
Cn1c(=O)c(C(=O)NNC(=O)c2ccccc2F)c(O)c2ccccc21 | i | -2 | -4 | -3 | -6 | 64* | 91 | 89
CC(=NNC(=O)CSc1nnc(C)s1)c1ccc(Cl)cc1 | . | . | . | . | 5 | . | . | .
COc1ccc(CNS(=O)(=O)c2ccc3oc(C(=O)O)c(C)c3c2)cc1 | i | . | -3 | 0 | 1 | 63* | 100 | 121
S=c1[nH]nc(-c2ccc(Cl)cc2)n1N=Cc1cccs1 | . | . | . | . | 7 | . | . | .
CC(C)c1ccc(NC(=O)Cn2c(=O)oc3ccccc32)cc1 | i | -1 | -6 | 1 | 1 | 65* | 95 | 110
COC(=O)c1c(N)[nH]c(C(=O)c2ccccc2)c1-c1ccc(Cl)cc1 | . | 0 | . | -6 | . | . | . | .
COc1ccc2sc(-c3ccc(S(C)(=O)=O)cc3)c(-c3ccc4c(c3)OCCO4)c2c1 | . | -1 | -4 | 13 | -7 | 79 | . | .
CCN(CC)CCNC(=O)c1cc2cc3ccc(OC)cc3nc2o1 | ? | 2 | 2 | 1 | i | 95 | . | .
O=C(NCCC1=CCCCC1)c1c(O)nc2ccccn2c1=O | i | 2 | -5 | 1 | -15 | 64* | 85 | 94
COc1ccc(CCn2c(C)nc3c(c(=O)c4ccccc4n3C)c2=O)cc1 | i | -1 | 0 | 2 | 5 | 96 | . | .
Cc1nnsc1C(=O)NNS(=O)(=O)c1cc(C(F)(F)F)cc(C(F)(F)F)c1 | i | -2 | -2 | 7 | 3 | 59* | 96 | 96
COc1cc(SC)ccc1C(=O)N1CCN(c2ccc(O)cc2)CC1 | i | -3 | -4 | -5 | 4 | 86 | 100 | 94
COc1ccccc1C1CCN(C(=O)c2ccc(Cl)cc2)CC1 | i | 0 | -4 | 0 | -1 | 37* | 96 | 101
O=C(COc1ccccc1)NCC(=O)NN=Cc1ccc(Cl)cc1 | . | . | . | . | 1 | . | . | .
NC(=O)CCn1c2ccccc2c2ccccc21 | . | -3 | 0 | 6 | 1 | 102 | 98 | 98
Cc1ccc2cc(C#N)c(SCC(=O)NCc3ccco3)nc2c1 | i | 0 | -1 | 6 | -11 | 124 | . | .
O=C(c1ccc(Cl)cc1)N1CCN(c2ccc(F)cc2)CC1 | i | 0 | -2 | 3 | 2 | 71 | 89 | 103
CCC(=O)N(C)CCc1cc2c(c(OC)c1C=NNC(=O)c1ccncc1)OCO2 | . | . | . | . | 10 | . | . | .
Cc1cccc(NC(=O)c2cc(C)nc3ccccc23)c1 | i | -1 | -3 | -3 | 1 | 56* | 97 | 93
SMILES | Rce1 inhib | PG9 Ab binder | MIN6 prolif | Rev-erbA mod | UCH37 inh | Yeast superoxide | Superoxide pick | DHE fluor count
COc1cccc(N/C(=N\C(=S)Nc2ccc(C)cc2C)Nc2nc(C)cc(C)n2)c1 | . | . | . | . | 0 | . | . | .
COC(=O)c1ccc(CNCC(O)COc2ccc(-c3ccccc3)cc2)cc1 (centres undefined) | i | 0 | 0 | -3 | 2 | 106 | . | .
O=c1cc(-c2ccccc2)nc2cc(-c3ccc(F)cc3)[nH]n12 | i | 0 | -4 | -3 | -63 | 106 | 92 | 94
CNC(=S)N1N=C(c2cccs2)CC1c1ccc(F)cc1 (centres undefined) | i | -3 | -3 | 2 | 0 | 65* | 107 | 95
Cc1ccc(OCC(=O)NN=Cc2ccncc2)cc1 | . | . | . | . | 3 | . | . | .
O=C(NN=Cc1ccc(-c2cccc([N+](=O)[O-])c2)o1)[C@H]1C[C@@H]1c1ccccc1 | . | . | . | . | 9 | . | . | .
CCCCn1c(=O)c2c(O)cc(=O)oc2c2ccccc21 | i | -1 | -5 | -5 | -25 | 43* | 115 | 105
O=S(=O)(NCCn1ccc2ccccc21)c1ccccc1 | i | -1 | -7 | -1 | -1 | 65* | 110 | 107
CN(CC1CCCO1)S(=O)(=O)c1ccc(C(=O)Nc2nnc(-c3ccccc3)o2)cc1 (centres undefined) | i | -1 | -4 | 1 | 10 | 93 | 105 | 123
CC1O[C@@H](OCC2O[C@@H](Oc3cc(O)c4c(c3)OC(c3ccc(O)cc3)CC4=O)[C@H](O)[C@@H](O)[C@@H]2O)[C@H](O)[C@H](O)[C@H]1O (some centres undefined) | . | 0 | 1 | -3 | 4 | 62* | 104 | 92
COc1cc(S(=O)(=O)Nc2ccccc2C)ccc1Cl | i | -2 | -2 | 3 | 4 | 98 | 100 | 100
CC(C)NC(=O)c1ccc(C(C)C)cc1 | i | 0 | . | 2 | . | 52* | 108 | 106
COc1ccc(C(=O)NN=Cc2ccc(OC)c(COc3ccccc3)c2)cc1 | . | . | . | . | -2 | . | . | .
O=S(=O)(N=C(c1ccccc1F)N1CCCCC1)c1ccccc1 | . | . | . | . | 4 | . | . | .
COCc1nnc(NC(=O)c2ccc(S(=O)(=O)N3CCCC3)cc2)o1 | i | -1 | 0 | -2 | 6 | 82 | 116 | 125
O=C1OCC(c2ccccc2)=C1c1ccccc1 | i | -2 | 0 | -1 | 0 | 97 | . | .
COc1ccccc1NC(=O)c1ccc2nsnc2c1 | i | -3 | -3 | 4 | 5 | 95 | . | .
Cc1ccc(C(=O)N2CCN(c3ncccn3)CC2)cc1 | i | 2 | -1 | 1 | 4 | 65* | 97 | 93
O=c1c(=Cc2ccc(O)cc2)sc2n1CCCN=2 | . | . | . | . | 0 | . | . | .
Cc1cccc(N2CCN(C(=O)CC(NC(=O)c3ccccc3)c3ccccc3)CC2C)c1 (centres undefined) | i | -2 | 0 | -7 | 1 | 54* | 84 | 91
N#C/C(=N\Nc1cccc(C(F)(F)F)c1)C(=O)c1ccsc1 | i | -1 | -4 | 6 | . | 64* | 108 | 106
COc1ccc(C(=O)Nc2ccccc2C(=O)NN=Cc2ccco2)cc1 | . | . | . | . | 5 | . | . | .
